Here are results for 16 compounds from ChEMBL document CHEMBL1240421, “Synthesis and evaluation of graveoline and graveolinine derivatives with potent anti-angiogenesis activities” (Eur J Med Chem, 2010).

The subject of experiment [1] is HUVEC. In words: Cytotoxicity against HUVEC cells after 48 hrs by MTT assay. Type of experiment: cell-based. To be noted: Homo sapiens. The method in brief: (§1)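 Cells seeded at 5000 per well, exposed to a range of concentrations. MTT step, then 4 h further incubation. Formazan dissolved in DMSO, OD read at 490 nm. Triplicate wells; IC50 taken from curves of mean OD versus concentration.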
In general terms: Formazan colour is commonly taken as a measure of viable cells.

The test system of experiment [2] is HUVEC. In words: Inhibition of HUVEC cell adhesion to collagen at 30 uM after 3 hrs.
In another experiment the test system is NCI-H460. In words: Cytotoxicity against human NCI-H460 cells after 48 hrs by MTT assay. Type of experiment: functional, cell-based. The settings on record: NCI-H460, 48 h. In outline: as §1
In experiment [3] the test system is HUVEC. In words: Inhibition of HUVEC cell adhesion to collagen at 15 uM. The settings on record: Homo sapiens.
For the next experiment, the species on record is Gallus gallus. In words: Antiangiogenic activity in fertilized chicken eggs at 30 ug/10 uL after 48 hrs by CAM assay. Type of experiment: functional. To be noted: Egg. The method in brief: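 Test agent applied to the chick CAM at 30 µg/10 µL, 10 eggs per treatment; 0.9% NaCl as negative control, thalidomide as positive control. After 48 h, CAMs fixed in 4% paraformaldehyde, vessels counted in three random microscope fields around the filter disc.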

Experiment [4] can be described thus: Cytotoxicity against human GLC82 cells after 48 hrs by MTT assay. Type of experiment: functional, cell-based. The settings on record: GLC82, 48 h. In outline: as §1
In experiment [5] the test system is HUVEC. In words: Inhibition of migration of HUVEC cellss at 15 to 30 uM. Type of experiment: functional, Homo sapiens. The method in brief: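 Scratch-wound assay: HUVEC plated at 20 000 cells per well, monolayer scraped with a rubber policeman, then incubated 24 h with or without compound. Two random pictures per wound; migration area measured. Triplicate measurements, at least three experiments.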

Experiment [6] deals with HUVEC. In words: Inhibition of HUVEC cell adhesion to collagen at 30 uM after 1 hr. Type of experiment: functional. To be noted: Homo sapiens. The method in brief: (§2)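 Wells coated overnight at room temperature with rat tail tendon type I collagen in PBS, blocked with 0.2% BSA for 2 h at 37 °C. HUVEC resuspended in DMEM and added at 10⁴ cells/ml with compound, incubated 1 or 3 h at 37 °C. After washing, attached cells stained with 0.2% crystal violet and solubilized in 2% SDS; OD at 570 nm. Triplicate wells, three independent experiments.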

Experiment [7] deals with HUVEC. In words: Inhibition of HUVEC cell adhesion to collagen at 15 uM after 3 hrs. Type of experiment: functional. The settings on record: Homo sapiens. The method in brief:
as §2

The subject of experiment [8] is HUVEC. In words: Inhibition of HUVEC cell adhesion to collagen at 15 uM after 1 hr. To be noted: Homo sapiens. Type of experiment: functional, cell-based. In outline:
as §2

Each structure is given as a SMILES string. Calls of active or inactive are those of the source. The rule behind the calls is not given here. A value given as a limit tells only on which side of the number the result lay.

Turning to `COc1ccc(Nc2cc(-c3ccc(C)cc3)nc3ccccc23)cc1`, the concentration for half-maximal inhibition (IC50) stood at 14.3 µM with HUVEC [1], 24.2 µM with NCI-H460 and 34.2 µM in experiment [4]. In addition, the “inhibition (INH)” value in the experiment with HUVEC [2] stood at 48.1%. Besides, in the experiment with HUVEC [3], the inhibition at 15 µM was found to be 42.4%. For the same compound, the result in the experiment listed under Gallus gallus was Active.

On to `Cc1ccc(-c2cc(NCCCO)c3ccccc3n2)cc1`, for which the IC50 in the experiment with HUVEC [1] came out at 63.5 µM; with NCI-H460, 48.1 µM; in experiment [4] it was 60.3 µM. Moreover, in the experiment on HUVEC [2], the “inhibition (INH)” value came out at 33.8%. Moreover, the inhibition at 15 µM with HUVEC [3] worked out at 44.2%. The outcome in the experiment filed under Gallus gallus was Active.

As to `c1ccc2c(NCCCN3CCOCC3)cc(-c3ccc(CNCCCN4CCOCC4)cc3)nc2c1`, the half-maximal inhibitory concentration (IC50) is 56.5 µM with HUVEC [1], 42.3 µM with NCI-H460, 34.4 µM in experiment [4] and more than 100 µM in the experiment on HUVEC [8]. Further, in the experiment with HUVEC [5], the “inhibition (INH)” value is 49.2%. The inhibition at 30 µM in the experiment with HUVEC [6] came out at 15.8%. Moreover, the inhibition at 15 µM in the experiment with HUVEC [7] was determined as 46.2%.

Take `CN(C)CCCNCc1ccc(-c2cc(=O)c3ccccc3n2C)cc1`: the IC50 with HUVEC [1] is 99.7 µM; with NCI-H460, more than 100 µM; in experiment [4], more than 100 µM. In addition, the “inhibition (INH)” value with HUVEC [2] is 42%. The same compound displayed an inhibition at 15 µM with HUVEC [3] of 31.9%.

Turning to `COc1ccc(-c2cc(Cl)c3ccccc3n2)cc1`, the IC50 (in the experiment with HUVEC [1]; with NCI-H460; in experiment [4]) was more than 100 µM in each case. Further, in the experiment on HUVEC [2], the “inhibition (INH)” value was determined as 48.2%. The inhibition at 15 µM in the experiment with HUVEC [3] was found to be 52.6%.

For the compound `COc1cc(-c2ccc(COC(=O)c3cccs3)cc2)nc2ccccc12`, the IC50 (in the experiment on HUVEC [1]; in the experiment on NCI-H460; in experiment [4]) was more than 100 µM in each case. Further, the “inhibition (INH)” value in the experiment on HUVEC [2] came out at 27.4%. The same compound gave an inhibition at 15 µM with HUVEC [3] of 37.4%.

Regarding `COc1cc(-c2ccc(C)cc2)nc2ccccc12`, the IC50 (in the experiment with HUVEC [1]; in the experiment with NCI-H460; in experiment [4]) was more than 100 µM each time. The “inhibition (INH)” value in the experiment with HUVEC [2] is reported as 20.3%. The compound also gave an inhibition at 15 µM in the experiment with HUVEC [3] of 35.4%.

On to `Cc1ccc(-c2cc(NCCCN3CCOCC3)c3ccccc3n2)cc1`, for which the IC50 with HUVEC [1] was determined as 45.2 µM; in the experiment on NCI-H460 it was 11.5 µM; in [4], 49.5 µM. The “inhibition (INH)” value with HUVEC [2] is given as 49.2%. In addition, 15 µM produced 47.2% inhibition in the experiment on HUVEC [3]. Besides, the result in the experiment filed under Gallus gallus was Active.

With `Cc1ccc(-c2cc(NCCO)c3ccccc3n2)cc1`, the half-inhibitory concentration (IC50) with HUVEC [1] worked out at 73.7 µM; in the experiment with NCI-H460 it was 53.7 µM; in experiment [4], 61.1 µM. Moreover, the “inhibition (INH)” value with HUVEC [2] turned out to be 40%. Moreover, the inhibition at 15 µM in the experiment with HUVEC [3] came to 38.3%. Further, the result in the experiment filed under Gallus gallus was Active.

With `Cc1ccc(-c2cc(Cl)c3ccccc3n2)cc1`, the IC50 (in the experiment with HUVEC [1]; in the experiment on NCI-H460; in [4]) was more than 100 µM in each case. Besides, the “inhibition (INH)” value in the experiment on HUVEC [2] came out at 35.2%. In the experiment with HUVEC [3], the inhibition at 15 µM worked out at 39%.

As for `Clc1cc(-c2ccc(CNCCCN3CCOCC3)cc2)nc2ccccc12`, the values for the IC50 (in the experiment with HUVEC [1]; with NCI-H460; in experiment [4]) were 22.4 µM, 21.1 µM and 30.6 µM, respectively. The “inhibition (INH)” value in the experiment with HUVEC [2] was 72.3%. The same compound had an inhibition at 15 µM in the experiment on HUVEC [3] of 67.8%.

For the compound `Cc1ccc(-c2cc(NCCN(C)C)c3ccccc3n2)cc1`, the half-maximal inhibitory concentration (IC50) turned out to be 30.3 µM in the experiment with HUVEC [1], 6.1 µM in the experiment with NCI-H460 and 20.6 µM in experiment [4]. For the same compound, in the experiment on HUVEC [2], the “inhibition (INH)” value is 48.2%. Further, at 15 µM the inhibition in the experiment with HUVEC [3] was 52.2%. Further, in the experiment filed under Gallus gallus, the result was Active.

Consider `COc1ccc(-c2cc(NCCO)c3ccccc3n2)cc1`, for which the IC50 was found to be 74.1 µM in the experiment with HUVEC [1], 38.3 µM with NCI-H460 and 56.2 µM in experiment [4]. For the same compound, the “inhibition (INH)” value in the experiment on HUVEC [2] was determined as 54.9%. In the experiment with HUVEC [3], this compound displayed an inhibition at 15 µM of 54.1%.

With `Cc1ccc(-c2cc(=O)c3ccccc3n2C)cc1`, the IC50 (in the experiment on HUVEC [1]; in the experiment with NCI-H460; in [4]) was more than 100 µM throughout. Moreover, the “inhibition (INH)” value in the experiment on HUVEC [2] was 8.1%. For the same compound, the inhibition at 15 µM with HUVEC [3] amounted to 30.3%.

For the compound `COc1ccc(-c2cc(NCCCO)c3ccccc3n2)cc1`, the IC50 in the experiment with HUVEC [1] is 47.6 µM; in the experiment with NCI-H460 it was 24 µM; in [4], 40.9 µM. Besides, the “inhibition (INH)” value in the experiment on HUVEC [2] was found to be 56.4%. Besides, testing at 15 µM in the experiment on HUVEC [3] gave an inhibition of 45.3%.

Consider `COc1cc(-c2ccc(CO)cc2)nc2ccccc12`, for which the IC50 (in the experiment with HUVEC [1]; with NCI-H460; in [4]) was more than 100 µM each time. For the same compound, the “inhibition (INH)” value with HUVEC [2] is listed as 19.4%. In addition, testing at 15 µM in the experiment on HUVEC [3] gave an inhibition of 27.5%.

One may read the IC50 as the concentration that inhibits the measured activity by half. Low values mean inhibition by little substance, high ones a need for much substance. A word on the inhibition: it is the change of the read-out against control, counted positive when it falls. Read a low inhibition as little suppression.
